Screening results from PubChem.
Compounds with a hit are over-represented: about 1% of the library has one in this group of screens.
PvdQ acylase – P. aeruginosa PvdQ acylase inhibitors, primary screen, biochemical, fluorescence, plate reader and imaging, single point; PvdQ acylase [Pseudomonas aeruginosa LESB58]; purified PvdQ acylase; actives 0.063% (n = 340,000); inhibition, % at 10 µM; AID 488965, 2010; in the data active = inhibition above about 30%, passing the limit was not always enough
FID counter – compounds displacing fluorescent DNA intercalator, primary screen, artefact control for HCV NS3 helicase inhibitor project, biochemical, FID fluorescence; DNA fluorescent intercalator displacement; inhibition, % at 7.9 µM; actives 0.17% (n = 290,000); in the data active = inhibition above about 37%;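 also: higher means more ethidium bromide displaced from hairpin DNA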
VIM-2 inhibitor – VIM-2 metallo-beta-lactamase inhibitors, primary screen, biochemical, epi-absorbance readout, Pseudomonas aeruginosa enzyme; actives 0.89% (n = 290,000); purified VIM-2, nitrocefin hydrolysis, epi-absorbance fluorescence; inhibition, % at 5.6 µM; AID 1527, 2009;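 active = inhibition above the mean of all tested compounds plus 3 SD, cutoff set per screening run, cut at about 7.5% in these data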;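 also: red hydrolysis product quenches plate fluorescence so inhibitors raise well fluorescence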
RAD54 inh – inhibitors of human RAD54 branch migration, primary screen, biochemical, fluorescence, single point; inhibition, % at 10.4 µM; actives 0.14% (n = 360,000); DNA repair and recombination protein RAD54-like (Homo sapiens), Q92698; AID 602329, 2012; RAD54 Holliday junction branch migration, FAM/BHQ fluorescence;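 active = mean normalized replicate activity at least 40 and at least half of replicates scoring 40 or more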;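 also: inhibitors cause a drop in the FAM fluorescence signal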
Target sequence (Q92698 whole entry, looked up): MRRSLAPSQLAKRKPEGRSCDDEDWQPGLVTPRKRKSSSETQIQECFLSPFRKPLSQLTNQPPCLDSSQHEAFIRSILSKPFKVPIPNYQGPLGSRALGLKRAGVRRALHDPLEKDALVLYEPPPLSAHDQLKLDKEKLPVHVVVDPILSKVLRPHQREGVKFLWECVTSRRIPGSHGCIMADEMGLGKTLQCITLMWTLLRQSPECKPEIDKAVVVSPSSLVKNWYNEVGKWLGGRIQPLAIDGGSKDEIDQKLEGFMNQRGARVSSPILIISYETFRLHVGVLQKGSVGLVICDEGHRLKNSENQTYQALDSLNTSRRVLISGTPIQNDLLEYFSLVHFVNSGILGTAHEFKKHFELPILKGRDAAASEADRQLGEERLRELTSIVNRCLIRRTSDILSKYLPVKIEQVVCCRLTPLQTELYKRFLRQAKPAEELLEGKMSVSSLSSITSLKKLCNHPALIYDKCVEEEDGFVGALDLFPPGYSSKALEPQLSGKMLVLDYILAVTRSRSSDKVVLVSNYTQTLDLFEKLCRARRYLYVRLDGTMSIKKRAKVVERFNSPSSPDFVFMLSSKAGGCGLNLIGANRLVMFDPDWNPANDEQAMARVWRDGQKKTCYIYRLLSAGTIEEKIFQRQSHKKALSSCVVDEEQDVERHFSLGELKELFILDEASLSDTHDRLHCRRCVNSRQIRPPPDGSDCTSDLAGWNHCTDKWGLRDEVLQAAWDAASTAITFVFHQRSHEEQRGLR
IMP-1 inh-1 – IMP-1 metallo-beta-lactamase inhibitors, primary screen, biochemical, epi-absorbance readout, Pseudomonas aeruginosa enzyme. purified IMP-1, nitrocefin hydrolysis, epi-absorbance fluorescence. AID 1556, 2009. metallo-beta-lactamase IMP-1 (Pseudomonas aeruginosa). inhibition, % at 5.6 µM. actives 0.45% (n = 290,000);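 active = inhibition above the mean plus 3 SD of all compounds in the same screening run, cut at about 4.5% in these data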
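Assay system: purified recombinant IMP-1 beta-lactamase. Input: IMP-1 0.2 nM before substrate addition. Buffer or medium: Zinc- and detergent-supplemented HEPES buffer, pH 7.1. Schedule: 25 °C, 15 min preincubation, 25 min reaction. Signal: Epi-absorbance fluorescence, 480 nm excitation, 530 nm emission. Evaluation: percent inhibition from optical density relative to buffer-blank wells.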
IMP-1 inh-2 – IMP-1 metallo-beta-lactamase inhibitors, confirmation, selectivity assay for selective VIM-2 inhibitor project, biochemical, epi-absorbance readout, triplicate; 1,300 tested, under 10 active; purified IMP-1, nitrocefin hydrolysis, epi-absorbance fluorescence; shares compounds with VIM-2 inhibitor; inhibition, % at 5.6 µM; AID 1856, 2009; call rule not given here
VIM-2 FRET inh – VIM-2 inhibitors in FRET format, confirmation, artefact control for selective VIM-2 inhibitor project, biochemical, epi-absorbance artifact exclusion; inhibition, % at 5.6 µM; actives 23% (n = 1,300); AID 1857, 2009; shares compounds with VIM-2 inhibitor; purified VIM-2, CCF2 FRET substrate hydrolysis;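 active = inhibition above the mean of all tested compounds plus 3 SD, cut at about 19% in these data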
TEM-1 counter – TEM-1 serine beta-lactamase inhibitors, counter-screen for VIM-2 inhibitor project, biochemical, epi-absorbance, HTS | Purified TEM-1, nitrocefin hydrolysis, epi-absorbance fluorescence | shares compounds with VIM-2 inhibitor | AID 1866, 2009 | actives 3% (n = 1,300) | inhibition, % at 5.6 µM;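 active = inhibition above that campaign's mean inhibition plus 3 SD, cut at about 0.46% in these data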
VIM-2 confirm 2 – VIM-2 metallo-beta-lactamase inhibitors, confirmation, biochemical, epi-absorbance, hits shared with IMP-1 screen | shares compounds with VIM-2 inhibitor | purified VIM-2, nitrocefin hydrolysis | inhibition, % at 5.6 µM | actives 96% (n = 1,300);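 active = inhibition of the VIM-2 beta-lactamase enzyme above about 11% from the earlier first-round screen, limit read from the data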
Hits are given with their value; 0 = inactive; - = no result given.

SMILES	PvdQ acylase	FID counter	VIM-2 inhibitor	RAD54 inh	IMP-1 inh-1	IMP-1 inh-2	VIM-2 FRET inh	TEM-1 counter	VIM-2 confirm 2
CC(C)NC(=O)N(C)C[C@H]1Oc2ncc(C#Cc3ccccc3F)cc2C(=O)N([C@@H](C)CO)C[C@@H]1C	-	-	-	0	-	-	-	-	-
CCOC(=O)c1c(-c2ccccc2)oc2ccc(OC(C)C(=O)O)cc12 (stereo not given)	0	0	0	0	0	-	-	-	-
Cc1ccsc1-c1n[nH]c(=S)n1C1CCCCC1	0	0	31	-	0	0	57	0	42
CCN(CC)c1ccc2cc(-c3nc4ccccc4n3C)c(=O)oc2c1	0	0	0	-	0	-	-	-	-
Cc1n[nH]c(=S)n1-c1cccc(Cl)c1	0	0	14	-	0	0	36	0	23
Cc1ccc2nc(C)c(C)nc2c1N	0	0	20.0	0	0	0	0	0	31.3
O=C(C[C@@H]1C=C[C@H](NC(=O)c2cccc(F)c2)[C@@H](CO)O1)NCc1ccc(Oc2ccccc2)cc1	-	-	-	0	-	-	-	-	-
Cc1ccc(S[C@]2(C(=O)NCc3ccccc3)CC(=O)N(C3CCCCC3)[C@@H]2c2ccc(CO)cc2I)cc1	-	-	-	0	-	-	-	-	-
O=c1[nH]c(CN2CCN(c3ccc(F)cc3)CC2)nc2ccccc12	0	0	55	0	0	0	0	0	0
COc1ccccc1C(=O)NC(=S)Nc1ccccc1N1CCCC1	0	0	0	0	0	-	-	-	-
Fc1ccc(-c2ccc(/C=N/n3cnnc3)o2)cc1	0	0	18	0	0	0	0	0	30
NC(=O)COc1cc2oc(=O)c3c(c2cc1Cl)CCCC3	0	0	14.3	0	0	0	0	0	19.1
CN1CCN(c2ccc(NC(=O)c3cc4ccccc4o3)cc2)CC1	0	0	40	0	0	0	0	0	55
Cn1cc(Cl)c(-c2n[nH]c(=S)n2-c2ccccc2)n1	0	0	14	-	0	0	42	0	25
O=P(O)(O)c1ccccc1OCCOCCOCCOCCOc1ccccc1P(=O)(O)O	0	0	30.9	0	0	0	59.9	0	44.4
C[C@H](CO)N1C[C@H](C)[C@H](CN(C)C(=O)Nc2cccc3ccccc23)Oc2c(NS(=O)(=O)c3cn(C)cn3)cccc2C1=O	-	-	-	0	-	-	-	-	-
CCCNC(=O)Nc1ccc2c(c1)C(=O)N(C)C[C@H](OC)[C@@H](C)CN(C(=O)C1CC1)[C@H](C)CO2	-	-	-	0	-	-	-	-	-
Cc1noc(C)c1NC(=O)N(C)C[C@H]1OCCCC[C@@H](C)Oc2ccc(NS(=O)(=O)c3ccccc3)cc2C(=O)N([C@H](C)CO)C[C@H]1C	-	-	-	0	-	-	-	-	-
COc1cccc(OC)c1C(=O)Nc1sc2c(c1C(N)=O)CCN(Cc1ccccc1)C2	0	0	0	0	0	-	-	-	-
COc1cc([N+](=O)[O-])ccc1-c1ccc(/C=N/NC(=O)c2ccccc2O)o1	-	0	0	-	0	-	-	-	-
Cc1nc(NCCCn2ccnc2)c2ccccc2n1	0	0	20	-	0	0	0	0	35
C=CCOC(=O)c1ccc(-n2cncn2)nc1	0	0	0	0	0	-	-	-	-
CN1CCN(c2nnc(-c3ccc(F)cc3)c3ccccc23)CC1	0	0	31	0	0	0	0	0	42
Cc1cccn2c(=O)c3cc(C(=O)NCCCOC(C)C)sc3nc12	0	0	18	0	0	0	0	0	26
Cc1c(OCC(=O)NCCCn2ccnc2)ccc2c3c(c(=O)oc12)CCC3	0	0	48	0	0	0	0	0	58
SMILES	PvdQ acylase	FID counter	VIM-2 inhibitor	RAD54 inh	IMP-1 inh-1	IMP-1 inh-2	VIM-2 FRET inh	TEM-1 counter	VIM-2 confirm 2
CCC(=O)N1[C@@H]2c3cccc(=O)n3C[C@@H]2[C@@H](CO)[C@@H]1C(=O)N1CCc2ccccc2C1	-	-	-	0	-	-	-	-	-
COc1cccc(-c2ccc([C@H]3[C@@H](C#N)N(C(=O)Cc4ccncc4)[C@@H]3CO)cc2)c1	-	-	-	0	-	-	-	-	-
COc1ccc(-n2cc(CN[C@H]3CCCCNC3=O)c(-c3cccc(F)c3)n2)cc1	0	0	0	0	0	-	-	-	-
CCn1c(-c2nn(-c3ccc(C)cc3)ccc2=O)n[nH]c1=S	0	0	14	-	0	0	33	0	22
C=CCOc1ccc2ccccc2c1CNn1c(C)n[nH]c1=S	0	0	17	0	0	0	33	0	20
COc1ccc(/C=C2/SC(=S)N(CCCC(=O)N3CCN(C)CC3)C2=O)cc1	0	0	17	0	0	0	0	0	31
Cc1c(Cl)c(-c2n[nH]c(=S)n2-c2ccc(F)cc2)nn1C	0	0	16	0	0	0	42	0	30
c1cncc(Nc2nc(-c3ccncc3)cs2)c1	0	0	16	0	0	0	0	0	38
COc1cc(/C=C2\SC(=S)N(CCC(=O)N3CCN(C)CC3)C2=O)cc(OC)c1OC	0	0	15	0	0	0	0	0	25
COc1cccc(-c2coc3c(C)c4oc(=O)c(CCC(=O)O)c(C)c4cc23)c1	0	0	15	0	0	0	0	0	22
COc1ccc2c(c1)[nH]c1c(=O)n(CCCn3ccnc3)cnc12	0	0	14	0	0	0	0	0	38
C[C@@H](NC(=O)C[C@@H]1CC[C@H](NC(=O)C2CC2)[C@H](CO)O1)c1ccccc1	-	-	-	0	-	-	-	-	-
CN1CCN(c2nc(-c3ccccc3O)nc3ccccc23)CC1	0	0	14	-	0	0	0	0	18
COc1ccc(Cl)c2c1[nH]c1nc(SCc3ccccn3)nnc12	0	0	13	-	0	0	0	0	21
COc1ccccc1C(=O)Nc1nnc(SCC(=O)NCC2CCCO2)s1 (stereo not given)	0	0	15	0	0	0	33	0	21
C[C@H]1CN([C@@H](C)CO)S(=O)(=O)c2ccc(C#CC3CC3)cc2O[C@@H]1CN(C)Cc1ccc(F)cc1	-	-	-	0	-	-	-	-	-
